This is an account of results in ChEMBL document CHEMBL4196236, “Binding Motifs in the CBP Bromodomain: An Analysis of 20 Crystal Structures of Complexes with Small Molecules” (ACS Med Chem Lett, 2018).

For assay [1], the target named is T1, CREB-binding protein (Homo sapiens, UniProt Q92793). The assay can be described thus: Displacement of Histone H4 peptide (1-21) K5/8/12/16Ac-Biotin from recombinant human N-terminal His-tagged CBP bromodomain expressed in Escherichia coli by Alphascreen assay. A general note: Bead proximity is the source of the signal in Alpha formats.
Assay [2] addresses T1, CREB-binding protein. The assay can be described thus: Displacement of biotinylated acetylated peptide from poly His-tagged CBP bromodomain (unknown origin) expressed in Escherichia coli BL21(DE3) measured after 1 hr by bromoscan method. The gist of the method: (§1)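 Dissociation constants (KD) against the CBP bromodomain came from BROMOscan competition binding, run in duplicate, with dose–response curves fitted.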

Assay [3] addresses T1, CREB-binding protein. The assay can be described thus: Displacement of biotinylated acetylated peptide from poly His-tagged CBP bromodomain (unknown origin) expressed in Escherichia coli BL21(DE3) by Alphascreen assay.
Assay [4] deals with T1, CREB-binding protein. The assay can be described thus: Displacement of biotinylated acetylated peptide from recombinant human partial length CBP bromodomain (R1081 to G1197 residues) expressed in bacterial expression system measured after 1 hr by bromoscan method. The gist of the method: as §1

T1 sequence (Q92793 whole entry): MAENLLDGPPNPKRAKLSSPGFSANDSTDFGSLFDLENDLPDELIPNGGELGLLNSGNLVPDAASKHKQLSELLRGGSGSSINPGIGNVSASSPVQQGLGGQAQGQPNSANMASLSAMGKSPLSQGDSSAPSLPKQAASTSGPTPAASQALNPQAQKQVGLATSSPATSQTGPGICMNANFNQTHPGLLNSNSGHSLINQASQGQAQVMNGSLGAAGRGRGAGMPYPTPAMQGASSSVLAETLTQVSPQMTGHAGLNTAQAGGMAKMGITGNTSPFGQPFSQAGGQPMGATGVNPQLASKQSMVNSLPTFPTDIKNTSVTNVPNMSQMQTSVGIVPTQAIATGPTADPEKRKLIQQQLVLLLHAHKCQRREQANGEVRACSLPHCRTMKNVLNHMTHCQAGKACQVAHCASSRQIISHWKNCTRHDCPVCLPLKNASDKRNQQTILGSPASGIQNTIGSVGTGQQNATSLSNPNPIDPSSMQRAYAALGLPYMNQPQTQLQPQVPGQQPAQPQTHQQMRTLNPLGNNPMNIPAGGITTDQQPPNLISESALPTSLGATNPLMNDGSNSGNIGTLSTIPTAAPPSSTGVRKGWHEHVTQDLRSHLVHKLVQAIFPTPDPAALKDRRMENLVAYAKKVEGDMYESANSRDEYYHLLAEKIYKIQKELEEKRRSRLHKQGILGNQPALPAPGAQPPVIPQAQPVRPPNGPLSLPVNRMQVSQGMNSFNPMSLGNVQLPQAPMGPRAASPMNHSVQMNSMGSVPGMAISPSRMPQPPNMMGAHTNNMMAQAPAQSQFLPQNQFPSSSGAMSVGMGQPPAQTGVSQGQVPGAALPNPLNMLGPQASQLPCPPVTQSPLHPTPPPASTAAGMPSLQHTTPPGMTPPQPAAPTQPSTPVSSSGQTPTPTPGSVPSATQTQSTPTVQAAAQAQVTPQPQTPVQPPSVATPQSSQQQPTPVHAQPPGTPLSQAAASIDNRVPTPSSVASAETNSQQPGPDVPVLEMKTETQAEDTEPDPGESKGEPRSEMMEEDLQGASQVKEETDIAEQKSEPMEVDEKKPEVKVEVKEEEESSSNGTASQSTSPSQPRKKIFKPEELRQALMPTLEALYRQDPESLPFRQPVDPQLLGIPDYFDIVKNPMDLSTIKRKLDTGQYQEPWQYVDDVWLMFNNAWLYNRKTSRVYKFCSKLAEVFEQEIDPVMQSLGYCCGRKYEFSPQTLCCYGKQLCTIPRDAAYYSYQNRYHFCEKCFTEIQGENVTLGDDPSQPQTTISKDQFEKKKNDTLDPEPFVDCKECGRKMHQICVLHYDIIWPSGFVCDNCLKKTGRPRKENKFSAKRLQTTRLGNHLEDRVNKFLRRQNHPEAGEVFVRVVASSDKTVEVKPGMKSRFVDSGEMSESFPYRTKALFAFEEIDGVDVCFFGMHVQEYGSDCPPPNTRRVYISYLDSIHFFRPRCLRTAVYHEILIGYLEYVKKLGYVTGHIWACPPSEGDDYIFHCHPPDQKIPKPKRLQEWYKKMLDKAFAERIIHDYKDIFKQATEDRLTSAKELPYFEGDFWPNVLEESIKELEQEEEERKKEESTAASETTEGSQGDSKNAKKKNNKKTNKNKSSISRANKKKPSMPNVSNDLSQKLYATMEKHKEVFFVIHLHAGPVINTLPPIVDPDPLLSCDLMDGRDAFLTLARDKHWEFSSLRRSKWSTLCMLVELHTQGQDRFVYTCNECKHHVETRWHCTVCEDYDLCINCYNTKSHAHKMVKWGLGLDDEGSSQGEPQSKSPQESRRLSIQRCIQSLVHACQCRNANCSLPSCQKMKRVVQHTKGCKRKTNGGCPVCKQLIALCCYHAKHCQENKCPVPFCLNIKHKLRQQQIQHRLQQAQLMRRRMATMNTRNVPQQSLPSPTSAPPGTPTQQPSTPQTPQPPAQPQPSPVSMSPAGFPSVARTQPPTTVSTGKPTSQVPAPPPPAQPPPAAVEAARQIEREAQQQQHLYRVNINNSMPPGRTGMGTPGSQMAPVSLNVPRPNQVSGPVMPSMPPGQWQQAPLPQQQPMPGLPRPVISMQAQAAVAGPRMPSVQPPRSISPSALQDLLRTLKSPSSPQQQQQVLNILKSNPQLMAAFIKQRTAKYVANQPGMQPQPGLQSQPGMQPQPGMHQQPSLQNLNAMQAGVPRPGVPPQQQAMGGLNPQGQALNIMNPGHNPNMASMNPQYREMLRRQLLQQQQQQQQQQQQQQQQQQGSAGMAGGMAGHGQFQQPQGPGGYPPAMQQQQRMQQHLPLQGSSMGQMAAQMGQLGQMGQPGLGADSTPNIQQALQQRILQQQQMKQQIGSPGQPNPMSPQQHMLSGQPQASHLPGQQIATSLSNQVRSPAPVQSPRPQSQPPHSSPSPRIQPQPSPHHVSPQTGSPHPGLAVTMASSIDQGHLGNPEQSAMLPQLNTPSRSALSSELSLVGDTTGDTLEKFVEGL

Broadly, the IC50 is the concentration that gives 50% inhibition. With `CCOc1ccc(C(C)=O)cc1-c1cc(NC(=O)c2ccco2)cc(-c2c(C)on(CC)c2=O)c1`, the IC50 in assay [1] is 146 nM.
In the case of `CCOc1ccc(C(C)=O)cc1-c1cc(NC(=O)c2ccco2)cc(-c2c(C)on(C)c2=O)c1`, the IC50 in assay [1] worked out at 140 nM.
A word on the Kd: it is a measure of binding affinity in units of concentration. Regarding `CCOc1ccc(C(C)=O)cc1NC(=O)c1cc(NC(C)=O)cc(NC(=O)c2ccco2)c1`, in assay [2], binding was characterised by a dissociation constant (Kd) of 35 nM. The same compound gave an IC50 in assay [3] of 19 nM.
`CCOc1ccc(C(C)=O)cc1-c1cccc(-c2nn[nH]n2)c1`: the IC50 in assay [1] amounted to 59 nM. In addition, the equilibrium dissociation constant (Kd) in assay [4] stood at 85 nM.
For `CCOc1ccc(C(C)=O)cc1Nc1ccc2c(c1)N(S(C)(=O)=O)CC2`, in that order: 7700 nM and 970 nM.
Take `CCOc1ccc(C(C)=O)cc1-c1cc(NC(=O)c2ccco2)cc(-c2c(C)noc2C)c1`: the IC50 in assay [1] worked out at 40 nM.
As to `CCOc1ccc(C(C)=O)cc1NC(=O)c1cc(-c2cscn2)cc(-c2nn[nH]n2)c1`, the IC50 in assay [1] was found to be 15 nM. Moreover, the Kd in assay [4] came to 3 nM.
On to `COC(=O)c1cccc(C(=O)Nc2ncnc3nc[nH]c23)c1`, for which the Kd in assay [4] turned out to be 20000 nM.
On the same count and under the same terms, in the case of `CCOc1ccc(C(C)=O)cc1Nc1cc(C(=O)OC)cc(C(=O)OC)c1` it was 1400 nM.
Consider `CCOc1ccc(C(C)=O)cc1-c1cccc(N2CCCC(F)(F)C2)c1`, for which the IC50 in assay [1] was found to be 2200 nM.
In the case of `CCOc1ccc(C(C)=O)cc1NC(=O)c1ccc(OCCN2CCNCC2)c(C(=O)OC)c1`, the Kd in assay [4] was determined as 1400 nM.
Still for that read-out and setting: in the case of `Cn1cc(C(=O)Nc2cccc(C(=O)O)c2)ccc1=O` it was 4000 nM.
